Active and inactive are the calls of the source. The rule behind the calls is not given here.
Key:
Vero = test: Cytotoxicity against African green monkey Vero cells assessed as reduction in cell viability incubated for 48 hrs by MTT assay; type: cell-based; details: Chlorocebus sabaeus
Summary of the method: (§1)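 MTT assay on MCF-7 breast cancer cells and noncancerous Vero cells, with tamoxifen as positive control. One MCF-7 arm was pretreated with the NQO1 inhibitor dicoumarol. IC50 values are from three experiments. Cytotoxicity index is the IC50 of the prodrug in Vero cells relative to the parent cucurbitacin B IC50 in Vero cells.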

MCF7 [1] = test: Cytotoxicity against human MCF7 cells assessed as reduction in cell viability incubated for 48 hrs by MTT assay; type: functional, cell-based; details: for IC50: MCF7, 48 h; summary of the method: as §1
MCF7 [2] = test: Cytotoxicity against human MCF7 cells assessed as reduction in cell viability incubated for 48 hrs in presence of NQO1 inhibitor dicoumarol by MTT assay; type: functional, cell-based; details: MCF7, 48 h; summary of the method: as §1
[3] = Toxicity in BALB/c mouse implanted with mouse 4T1 cells assessed as death at 3 mg/kg/day, ip measured after 1 day; type: organism-based; details: in vivo, 24 h
Summary of the method: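 BALB/c mice carrying 4T1 breast cancer cell tumours received the test agent once a day, dosed in mg/kg/d. An untreated control group ran alongside. Tumour volume and body weight were followed over the treatment period, survival was recorded after dosing began, and tumours were excised and weighed after sacrifice.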

[4] = Stability of the compound in DMEM medium with 10% FBS incubated for 72 hrs by HPLC analysis
Summary of the method: (§2)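 Prodrugs were held in DMEM with 10% FBS for up to 72 h. The fraction of intact compound remaining over time was followed by HPLC.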

[5] = Stability of the compound in DMEM medium with 10% FBS assessed as compound remaining incubated for 24 hrs by HPLC analysis; summary of the method: as §2
[6] = Cytotoxicity index, ratio of compound IC50 to cucurbitacin B IC50 for cytotoxicity against African green monkey Vero cells by MTT assay; type: cell-based; details: chlorocebus sabaeus, read-out: Ratio IC50; summary of the method: as §1
[7] = Drug uptake in human MCF7 cells assessed as compound remaining in culture medium at 25 uM incubated for 24 hrs by HPLC analysis; type: ADME, cell-based; details: mcf7, 24 h
Summary of the method: (§3)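 MCF-7 cells were exposed to 25 μM prodrug for 24 h, then lysed. Prodrug concentrations in culture medium and in cell lysate were measured by HPLC against a calibration curve.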

[8] = biological target: T1, NAD(P)H dehydrogenase [quinone] 1 (Homo sapiens, UniProt P15559); test: Prodrug activation in human MCF7 cells assessed as NQO1-mediated CuB release in cell lysate at 25 uM incubated for 24 hrs by HPLC analysis; type: subcellular; details: mcf7, 24 h
T1 sequence (P15559 whole entry): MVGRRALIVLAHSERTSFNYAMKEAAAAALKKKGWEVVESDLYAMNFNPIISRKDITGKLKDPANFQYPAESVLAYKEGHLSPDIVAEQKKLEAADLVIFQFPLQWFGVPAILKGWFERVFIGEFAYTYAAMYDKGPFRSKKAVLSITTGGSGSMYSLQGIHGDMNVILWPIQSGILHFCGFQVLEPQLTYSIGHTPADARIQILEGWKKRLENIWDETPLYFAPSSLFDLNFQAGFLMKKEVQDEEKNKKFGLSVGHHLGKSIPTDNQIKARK

[9] = biological target: T1, NAD(P)H dehydrogenase [quinone] 1; test: Prodrug activation in human MCF7 cells assessed as NQO1-mediated CuB release at 25 uM incubated for 24 hrs by HRMS analysis; type: cell-based; details: mcf7, 24 h
[10] = biological target: T1, NAD(P)H dehydrogenase [quinone] 1; test: Prodrug activation in human MCF7 cells assessed as NQO1-mediated cucurbitacin B formation by ESI-TOFMS analysis; type: cell-based
[11] = biological target: T1, NAD(P)H dehydrogenase [quinone] 1; test: Prodrug activation in human MCF7 cells assessed as appearance of extended m/z range to 1000 at 25 uM measured after 24 hrs by HRMS analysis; type: cell-based; details: mcf7, 24 h
[12] = biological target: T1, NAD(P)H dehydrogenase [quinone] 1; test: Prodrug activation in human MCF7 cells assessed as NQO1-mediated 6-hydroxy-4,4,5,7,8-pentamethylchroman-2-one formation at 25 uM incubated for 24 hrs by HRMS analysis; type: cell-based; details: mcf7, 24 h
[13] = Drug uptake in human MCF7 cell lysate at 25 uM incubated for 24 hrs by HPLC analysis; type: ADME, subcellular; details: mcf7, 24 h; summary of the method: as §3
[14] = biological target: T1, NAD(P)H dehydrogenase [quinone] 1; test: (§4) Prodrug activation in human MCF7 cells assessed as NQO1-mediated ((R)-6-((2S,8S,9R,10R,13R,14S,16R,17R)-2-(3-aminopropylcarbamoyloxy)-16-hydroxy-4,4,9,13,14-pentamethyl-3,11-dioxo-2,3,4,7,8,9,10,11,12,13,14,15,16,17-tetradecahydro-1H-cyclopenta[a]phenanthren-17-yl)-6-hydroxy-2-methyl-5-oxohept-3-en-2-yl acetate formation at 25 uM incubated for 24 hrs by HRMS analysis; type: cell-based; details: mcf7, 24 h
[15] = biological target: T1, NAD(P)H dehydrogenase [quinone] 1; test: as §4, with “acetate metabolite” for “acetate”, “HPLC” for “HRMS”; type: ADME, cell-based; details: mcf7, 24 h
[16] = biological target: T1, NAD(P)H dehydrogenase [quinone] 1; test: Prodrug activation in human MCF7 cell lysate assessed as NQO1-mediated tetrahydropyrimidin-2(1H)-one formation at 25 uM incubated for 24 hrs by HPLC analysis; type: subcellular; details: mcf7, 24 h
[17] = biological target: T1, NAD(P)H dehydrogenase [quinone] 1; test: Prodrug activation in human MCF7 cells assessed as NQO1-mediated ((R)-6-((2S,8S,9R,10R,13R,14S,16R,17R)-2-(3-aminopropylcarbamoyloxy)-16-hydroxy-4,4,9,13,14-pentamethyl-3,11-dioxo-2,3,4,7,8,9,10,11,12,13,14,15,16,17-tetradecahydro-1H-cyclopenta[a]phenanthren-17-yl)-6-hydroxy-2-methyl-5-oxohept-3-en-2-yl acetate formation by ESI-TOFMS analysis; type: cell-based
[18] = Prodrug activation in human MCF7 cell cultured in DMEM medium with 10% FBS at 25 uM incubated for 24 hrs by HPLC analysis; type: cell-based; details: mcf7, 24 h
[19] = biological target: T1, NAD(P)H dehydrogenase [quinone] 1; test: (§5) Prodrug activation in human MCF7 cells assessed as NQO1-mediated (R)-6-hydroxy-6-((2S,8S,9R,10R,13R,14S,16R,17R)-16-hydroxy-4,4,9,13,14-pentamethyl-2-(methyl(3-(methylamino)propyl)carbamoyloxy)-3,11-dioxo 2,3,4,7,8,9,10,11,12,13,14,15,16,17-tetradecahydro-1H-cyclopenta[a]phenanthren-17-yl)-2-methyl-5-oxohept-3-en-2-yl acetate metabolite formation at 25 uM incubated for 24 hrs by HPLC analysis; type: ADME, cell-based; details: mcf7, 24 h
4T1 [20] = test: Antitumor activity against mouse 4T1 cells implanted in BALB/c mouse assessed as tumor growth inhibition at 5 mg/kg/day, ip for 2 weeks measured daily during compound dosing by digital caliper method relative to control; type: functional; details: 4T1, ip, 336 h, read-out: TGI
4T1 [21] = test: Antitumor activity against mouse 4T1 cells xenografted in BALB/c mouse assessed as tumor weight at 3 to 10 mg/kg/day, ip for 2 weeks (reference value: 500 to 700 mg); type: functional
[22] = Toxicity in BALB/c mouse implanted with mouse 4T1 cells assessed as body weight at 3 mg/kg/day, ip for 2 weeks measured daily during compound dosing (reference value: -1.48 %); type: organism-based; details: in vivo, 336 h
[23] = Toxicity in BALB/c mouse implanted with mouse 4T1 cells assessed as body weight at 5 mg/kg/day, ip for 2 weeks measured during compound dosing (reference value: -1.48 %); type: organism-based; details: in vivo, 336 h
[24] = Toxicity in BALB/c mouse implanted with mouse 4T1 cells assessed as body weight at 10 mg/kg/day, ip for 2 weeks measured daily during compound dosing (reference value: -1.48 %); type: organism-based; details: in vivo, 336 h
[25] = biological target: T1, NAD(P)H dehydrogenase [quinone] 1; test: as §5, with “acetate” for “acetate metabolite”, “HRMS” for “HPLC”; type: cell-based; details: mcf7, 24 h
4T1 [26] = test: Antitumor activity against mouse 4T1 cells implanted in BALB/c mouse assessed as tumor growth inhibition at 3 to 10 mg/kg/day, ip for 2 weeks measured daily during compound dosing by digital caliper method; type: functional, organism-based
[27] = biological target: T1, NAD(P)H dehydrogenase [quinone] 1; test: Prodrug activation in human MCF7 cell lysate assessed as NQO1-mediated 1,3-dimethyltetrahydropyrimidin-2(1H)-one formation at 25 uM incubated for 24 hrs by HPLC analysis; type: subcellular; details: mcf7, 24 h
[28] = biological target: T1, NAD(P)H dehydrogenase [quinone] 1; test: Prodrug activation in human MCF7 cells assessed as NQO1-mediated (R)-6-hydroxy-6-((2S,8S,9R,10R,13R,14S,16R,17R)-16-hydroxy-4,4,9,13,14-pentamethyl-2-(methyl(3-(methylamino)propyl)carbamoyloxy)-3,11-dioxo 2,3,4,7,8,9,10,11,12,13,14,15,16,17-tetradecahydro-1H-cyclopenta[a]phenanthren-17-yl)-2-methyl-5-oxohept-3-en-2-yl acetate formation by ESI-TOFMS analysis; type: cell-based

| Compound | IC50 (Vero) [µM] | IC50 (MCF7 [1]) [µM] | IC50 (MCF7 [2]) [µM] | inhibition (MCF7 [1]) | Activity (Vero) | Stability [4] | Stability [5] [%] | selectivity ratio [6] | Drug metabolism [8] | Drug metabolism [9] | Drug metabolism [10] | Drug metabolism [11] | Drug metabolism [12] | Drug uptake [13] | other results |
| --- | --- | --- | --- | --- | --- | --- | --- | --- | --- | --- | --- | --- | --- | --- | --- |
| Cc1c2ccncc2c(C)c2c1[nH]c1ccccc12 [ELLIPTECINE] | 4.06 | – | – | – | – | – | – | – | – | – | – | – | – | – | – |
| CC(=O)OC(C)(C)/C=C/C(=O)[C@](C)(O)[C@H]1[C@H](O)C[C@@]2(C)[C@@H]3CC=C4[C@@H](C[C@H](O)C(=O)C4(C)C)[C@]3(C)C(=O)C[C@]12C | 0.04 | 12 | 9.72 | – | – | – | – | – | – | – | – | – | – | – | Activity [3]: Toxic |
| O=C1NCCCN1 | – | – | – | inactive | Non-Toxic | – | – | – | – | – | – | – | – | – | – |
| CC(=O)OC(C)(C)/C=C/C(=O)[C@](C)(O)[C@H]1[C@H](O)C[C@@]2(C)[C@@H]3CC=C4[C@@H](C[C@H](OC(=O)CC(C)(C)C5=C(C)C(=O)C(C)=C(C)C5=O)C(=O)C4(C)C)[C@]3(C)C(=O)C[C@]12C | 0.07 | 16.6 | > 100 | – | – | Stable | > 90 | 1.75 | Metabolite_Detected | Metabolite_Detected | Metabolite_Detected | Metabolite_Notdetected | Metabolite_Detected | Not Active | Drug uptake [7]: 6.21 µM |
| CN1CCCN(C)C1=O | – | – | – | inactive | Non-Toxic | – | – | – | – | – | – | – | – | – | – |
| Cc1c(C)c2c(c(C)c1O)C(C)(C)CC(=O)O2 | – | – | – | inactive | Non-Toxic | – | – | – | – | – | – | – | – | – | – |
| CC(=O)OC(C)(C)/C=C/C(=O)[C@](C)(O)[C@H]1[C@H](O)C[C@@]2(C)[C@@H]3CC=C4[C@@H](C[C@H](OC(=O)NCCCNC(=O)CC(C)(C)C5=C(C)C(=O)C(C)=C(C)C5=O)C(=O)C4(C)C)[C@]3(C)C(=O)C[C@]12C | 1.87 | 15.4 | > 100 | – | – | Stable | > 90 | 46.8 | Metabolite_Detected | Metabolite_Detected | Metabolite_Detected | Metabolite_Notdetected | Metabolite_Detected | Not Active | Drug metabolism [14]: Metabolite_Detected; Drug metabolism [15]: Metabolite_Detected; Drug metabolism [16]: Metabolite_Notdetected; Drug metabolism [17]: Metabolite_Detected; Drug metabolism [18]: Metabolite_Detected |
| CC(=O)OC(C)(C)/C=C/C(=O)[C@](C)(O)[C@H]1[C@H](O)C[C@@]2(C)[C@@H]3CC=C4[C@@H](C[C@H](OC(=O)N(C)CCCN(C)C(=O)CC(C)(C)C5=C(C)C(=O)C(C)=C(C)C5=O)C(=O)C4(C)C)[C@]3(C)C(=O)C[C@]12C | 12.4 | 18.1 | > 100 | – | – | Stable | > 90 | 310 | Metabolite_Detected | Metabolite_Detected | Metabolite_Detected | Metabolite_Notdetected | Metabolite_Detected | Not Active | Drug uptake [7]: 8.39 µM; Drug metabolism [19]: Metabolite_Detected; inhibition in vivo at 5 mg/kg/day (4T1 [20]): 53.8%; Activity (4T1 [21]): <400 mg; Activity [22]: 6.46%; Activity [23]: 5.27%; Activity [24]: -2.49%; Drug metabolism [25]: Metabolite_Detected; TGI (4T1 [26]): Active; Drug metabolism [27]: Metabolite_Notdetected; Drug metabolism [28]: Metabolite_Detected |
| CC/C(=C(\c1ccccc1)c1ccc(OCCN(C)C)cc1)c1ccccc1 [TAMOXIFEN] | – | – | – | – | – | – | – | – | – | – | – | – | – | – | inhibition in vivo at 5 mg/kg/day (4T1 [20]): 55%; Activity [23]: 4.99% |

Reference: ChEMBL document CHEMBL4364354, “A Bioreductive Prodrug of Cucurbitacin B Significantly Inhibits Tumor Growth in the 4T1 Xenograft Mice Model” (ACS Med Chem Lett, 2019)
